According to paper PMC12145421 (NPJ Science of Food, 2025):
In brackets after ≈: the same amount, converted by molar mass.

Columns and labels:
[1] = Solubility studies of CoQ10 in water by HPLC; type: physicochemical
Summary of the method: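 The powder was mixed with an equal volume of water to give a supersaturated solution. It was shaken at 200 rpm in a 25 °C water bath for 24 h. CoQ10 was measured by HPLC on a C8 column at 45 °C with methanol at 1 mL/min, against a 0.05–25 μg/mL standard curve. Triplicate independent experiments; mean ± SD.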

[2] = In vivo bioavailability study, plasma CoQ10 after oral administration to rats; conditions: male, SD, rat, 15 mg/kg
Summary of the method: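 Six-week-old SPF male rats (180–200 g), acclimatised ≥3 days at 23–25 °C with a 12 h light/dark cycle, n = 5 per group, fasted 12 h. Oral 15 mg/kg dose in 0.5% (w/v) sodium CMC. Tail-vein blood at 0, 0.5, 1, 2, 4, 8, 12 and 24 h. Plasma extracted with n-propanol and assayed by HPLC against a 0–3000 ng/mL plasma standard curve. Non-compartmental model; AUC by linear trapezoid.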

solubility at 24 h [1]: 2.3 µg/mL (≈ 2.66 µM)
AUC(0-t) [2]: 196 ± 96.9 ng·h/mL
Cmax [2]: 50.3 ± 5.7 ng/mL
Tmax ([2]; Tmax, rats, oral, n = 5, plasma CoQ10): ~1 h
SMILES: COC1=C(OC)C(=O)C(C/C=C(\C)CC/C=C(\C)CC/C=C(\C)CC/C=C(\C)CC/C=C(\C)CC/C=C(\C)CC/C=C(\C)CC/C=C(\C)CC/C=C(\C)CCC=C(C)C)=C(C)C1=O [CoQ10, Coenzyme Q10]
